Measured values as given in ChEMBL document CHEMBL1133671, “Synthesis and SAR of new 5-phenyl-3-ureido-1,5-benzodiazepines as cholecystokinin-B receptor antagonists” (J Med Chem, 2000).

Species on record: Cavia porcellus
Assay: Selectivity factor between CCK-B and CCK-A receptors
Settings: not given

SMILES | Ratio
O=C(O)CCCOc1ccc(NC(=O)NC2C(=O)N(CC34C[C@H]5C[C@@H](C3)C[C@@H](C4)C5)c3ccccc3N(c3ccccc3)C2=O)cc1 (single isomer, unassigned; (+)) | > 2630
O=C(Nc1ccc(O)cc1)NC1C(=O)N(CC23C[C@H]4C[C@@H](C2)C[C@@H](C3)C4)c2ccccc2N(c2ccccc2)C1=O (single isomer, unassigned; (+)) | 30900
CCOC(=O)CCCOc1ccc(NC(=O)NC2C(=O)N(CC34C[C@H]5C[C@@H](C3)C[C@@H](C4)C5)c3ccccc3N(c3ccccc3)C2=O)cc1 (single isomer, unassigned; (+)) | > 1900
CC(C)C(C)CN1C(=O)C(NC(=O)Nc2ccccc2)C(=O)N(c2ccccc2)c2ccccc21 (racemic) | 110
CSc1cccc(NC(=O)NC2C(=O)N(CCC(C)(C)C)c3ccccc3N(c3ccccc3F)C2=O)c1 (racemic) | 16
CC(C)CCN1C(=O)C(NC(=O)Nc2ccccc2)C(=O)N(c2ccccc2F)c2ccccc21 (racemic) | 25
CN(C)c1cccc(NC(=O)NC2C(=O)N(CC34C[C@H]5C[C@@H](C3)C[C@@H](C4)C5)c3ccccc3N(c3ccccc3)C2=O)c1 (mixture of isomers) | 398
CN(C)c1cccc(NC(=O)NC2C(=O)N(c3ccccc3)c3ccccc3N(C3[C@H]4C[C@@H]5C[C@@H](C[C@H]3C5)C4)C2=O)c1 (stereo not given in full) | 60
O=C(Nc1ccccc1)NC1C(=O)N(CC2[C@H]3C[C@@H]4C[C@@H](C[C@H]2C4)C3)c2ccccc2N(c2ccccc2)C1=O (mixture of isomers) | 48
CCOC(=O)c1cccc(NC(=O)NC2C(=O)N(CC34C[C@H]5C[C@@H](C3)C[C@@H](C4)C5)c3ccccc3N(c3ccccc3)C2=O)c1 (mixture of isomers) | 275
O=C(Nc1ccccc1)NC1C(=O)N(c2ccccc2)c2ccccc2N(C2CC3CCC2C3)C1=O (racemic) | 162
O=Cc1cccc(NC(=O)NC2C(=O)N(CC34C[C@H]5C[C@@H](C3)C[C@@H](C4)C5)c3ccccc3N(c3ccccc3)C2=O)c1 (stereo not given in full) | 1180
CN(C)c1cccc(NC(=O)NC2C(=O)N(c3ccccc3)c3ccccc3N(C3CC4CCC3C4)C2=O)c1 (stereo not given) | 40
CC(C)(C)CCN1C(=O)C(NC(=O)Nc2cccc(C#N)c2)C(=O)N(c2ccccc2)c2ccccc21 (stereo not given) | 151
O=C(Nc1cccc([N+](=O)[O-])c1)NC1C(=O)N(CC23C[C@H]4C[C@@H](C2)C[C@@H](C3)C4)c2ccccc2N(c2ccccc2)C1=O (mixture of isomers) | 158
CN(C)c1cccc(NC(=O)NC2C(=O)N(CCC34C[C@H]5C[C@@H](C3)C[C@@H](C4)C5)c3ccccc3N(c3ccccc3)C2=O)c1 (stereo not given in full) | 22
CSc1cccc(NC(=O)NC2C(=O)N(CCC(C)(C)C)c3ccccc3N(c3ccccc3)C2=O)c1 (racemic) | 15

Tested on: Rattus norvegicus
Assay: Anxiolytic effect in the rat social interaction test against FG 7142, when administered intraperitoneally
Type: functional
Settings: ip

SMILES | ED50 [µg/kg]
O=C(Nc1ccccc1)NC1C(=O)N(CC23C[C@H]4C[C@@H](C2)C[C@@H](C3)C4)c2ccccc2N(c2ccccc2)C1=O (single isomer, unassigned; (+)) [listing 1 of 2 here] | 10

Tested on: Rattus norvegicus
Assay: Anxiolytic effect in the rat social interaction test, when administered orally (po)
Type: functional
Settings: not given

SMILES | ED50 [µg/kg]
O=C(Nc1ccccc1)NC1C(=O)N(CC23C[C@H]4C[C@@H](C2)C[C@@H](C3)C4)c2ccccc2N(c2ccccc2)C1=O (single isomer, unassigned; (+)) [listing 1 of 2 here] | 1.6

Species on record: Rattus norvegicus
Assay: pKB determined against pentagastrin-induced acid secretion in isolated rat gastric mucosa
Type: functional
Settings: not given
Summary of the method: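 Isolated rat gastric mucosa used as a gastrin-receptor preparation; acid secretion stimulated with pentagastrin and antagonism expressed as pKB.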

SMILES | pKB
O=C(Nc1ccccc1)NC1C(=O)N(CC23C[C@H]4C[C@@H](C2)C[C@@H](C3)C4)c2ccccc2N(c2ccccc2)C1=O (single isomer, unassigned; (+)) [listing 1 of 2 here] | 7.4

Target: T1, Cholecystokinin receptor type A (Rattus norvegicus, UniProt P30551)
T1 sequence (P30551 whole entry): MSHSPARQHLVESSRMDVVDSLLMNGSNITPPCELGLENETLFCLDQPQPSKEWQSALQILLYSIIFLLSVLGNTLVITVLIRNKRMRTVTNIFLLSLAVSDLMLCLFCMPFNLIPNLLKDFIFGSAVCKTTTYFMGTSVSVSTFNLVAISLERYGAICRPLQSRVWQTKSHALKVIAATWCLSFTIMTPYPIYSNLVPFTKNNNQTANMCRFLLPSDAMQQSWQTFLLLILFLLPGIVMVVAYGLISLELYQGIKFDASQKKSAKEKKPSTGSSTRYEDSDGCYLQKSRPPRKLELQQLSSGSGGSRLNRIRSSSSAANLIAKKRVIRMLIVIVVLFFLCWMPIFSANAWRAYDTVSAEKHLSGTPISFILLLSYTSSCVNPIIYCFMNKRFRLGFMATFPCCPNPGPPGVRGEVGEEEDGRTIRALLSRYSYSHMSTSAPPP
Assay: Inhibition by displacing [3H]CCK-8S against Cholecystokinin type A receptor of rat pancreatic membranes
Settings: not given

SMILES | Ki [nM]
O=C(Nc1ccccc1)NC1C(=O)N(CC23C[C@H]4C[C@@H](C2)C[C@@H](C3)C4)c2ccccc2N(c2ccccc2)C1=O (single isomer, unassigned; (+)) [listing 1 of 2 here] | 1480
Cc1cccc(NC(=O)N[C@@H]2N=C(c3ccccc3)c3ccccc3N(C)C2=O)c1 [L-365260] | 0.148

Tested on: Mus musculus
Assay: Anxiolytic effect in the mouse black / white box model, when administered intravenously
Type: functional
Settings: iv
Summary of the method: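 Naive mice were placed in an activity box with a brightly illuminated section, and the time they spent there was recorded. The effect was assessed over a dose series and reported as an ED50.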

SMILES | ED50 [µg/kg]
O=C(Nc1ccccc1)NC1C(=O)N(CC23C[C@H]4C[C@@H](C2)C[C@@H](C3)C4)c2ccccc2N(c2ccccc2)C1=O (single isomer, unassigned; (+)) [listing 1 of 2 here] | 0.03

Target: T2, Cholecystokinin receptor type A (Cavia porcellus) (UniProt Q63931)
T2 sequence (whole entry): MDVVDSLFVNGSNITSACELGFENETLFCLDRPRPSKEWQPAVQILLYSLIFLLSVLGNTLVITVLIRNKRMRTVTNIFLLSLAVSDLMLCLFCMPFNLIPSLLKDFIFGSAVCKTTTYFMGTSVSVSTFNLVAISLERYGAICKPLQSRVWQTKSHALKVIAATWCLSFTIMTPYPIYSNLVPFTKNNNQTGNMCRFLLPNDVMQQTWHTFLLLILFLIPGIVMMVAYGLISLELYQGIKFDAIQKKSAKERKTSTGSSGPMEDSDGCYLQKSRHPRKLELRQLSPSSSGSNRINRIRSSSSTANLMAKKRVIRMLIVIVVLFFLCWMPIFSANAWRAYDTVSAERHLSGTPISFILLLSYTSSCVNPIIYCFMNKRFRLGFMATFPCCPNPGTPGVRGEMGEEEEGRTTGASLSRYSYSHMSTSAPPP
Settings: not given

SMILES | pKB
O=C(Nc1ccccc1)NC1C(=O)N(CC23C[C@H]4C[C@@H](C2)C[C@@H](C3)C4)c2ccccc2N(c2ccccc2)C1=O (single isomer, unassigned; (+)) [listing 2 of 2 here] | 5.9

Tested on: Mus musculus
Assay: Anxiolytic effect in the mouse black / white box model, when administered orally (po)
Type: functional
Settings: not given
Summary of the method: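 Naive mice placed in an activity box with a brightly illuminated section. The read-out was the time the mice remained in the lit section. Dose-related effects were assessed, and an ED50 value was derived.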

SMILES | ED50 [µg/kg]
O=C(Nc1ccccc1)NC1C(=O)N(CC23C[C@H]4C[C@@H](C2)C[C@@H](C3)C4)c2ccccc2N(c2ccccc2)C1=O (single isomer, unassigned; (+)) [listing 1 of 2 here] | 0.05

Target: T3, Gastrin/cholecystokinin type B receptor (Homo sapiens) (UniProt P32239)
T3 sequence (whole entry): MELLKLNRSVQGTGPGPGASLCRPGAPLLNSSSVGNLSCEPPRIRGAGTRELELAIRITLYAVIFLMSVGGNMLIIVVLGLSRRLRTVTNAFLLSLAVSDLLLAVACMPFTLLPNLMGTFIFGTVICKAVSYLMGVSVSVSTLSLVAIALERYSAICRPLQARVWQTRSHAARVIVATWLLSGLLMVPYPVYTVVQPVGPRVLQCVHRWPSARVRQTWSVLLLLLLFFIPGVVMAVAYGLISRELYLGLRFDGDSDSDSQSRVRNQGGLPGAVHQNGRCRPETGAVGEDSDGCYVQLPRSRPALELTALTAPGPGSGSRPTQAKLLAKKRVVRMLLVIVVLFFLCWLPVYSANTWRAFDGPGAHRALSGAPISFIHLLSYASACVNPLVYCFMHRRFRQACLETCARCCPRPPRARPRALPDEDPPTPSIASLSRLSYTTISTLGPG
Settings: Cavia porcellus

SMILES | pKB
O=C(Nc1ccccc1)NC1C(=O)N(CC23C[C@H]4C[C@@H](C2)C[C@@H](C3)C4)c2ccccc2N(c2ccccc2)C1=O (single isomer, unassigned; (+)) [listing 2 of 2 here] | 8.9

Target: T2, Cholecystokinin receptor type A (Cavia porcellus)
Settings: Gall bladder

SMILES | pKB
O=C(Nc1ccccc1)NC1C(=O)N(CC23C[C@H]4C[C@@H](C2)C[C@@H](C3)C4)c2ccccc2N(c2ccccc2)C1=O (single isomer, unassigned; (+)) [listing 2 of 2 here] | 5.8

Target: T1, Cholecystokinin receptor type A
Assay: In vitro inhibition of binding of [3H]pCCK-8 against Cholecystokinin type A receptor of rat pancreatic membranes
Type: cell membranes, Membrane
Settings: not given
Summary of the method: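 Radioligand displacement of [3H]CCK-8S from membranes: rat pancreas for the CCK-A receptor and guinea-pig cerebral cortex for the CCK-B receptor, using slightly modified published methods. Values are means of n experiments.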

SMILES | Ki [nM]
O=C(Nc1ccccc1)NC1C(=O)N(CC23C[C@H]4C[C@@H](C2)C[C@@H](C3)C4)c2ccccc2N(c2ccccc2)C1=O (single isomer, unassigned; (+)) [listing 1 of 2 here] | 1620
O=C(O)CCCOc1ccc(NC(=O)NC2C(=O)N(CC34C[C@H]5C[C@@H](C3)C[C@@H](C4)C5)c3ccccc3N(c3ccccc3)C2=O)cc1 (single isomer, unassigned; (+)) | > 10000
O=C(Nc1ccc(O)cc1)NC1C(=O)N(CC23C[C@H]4C[C@@H](C2)C[C@@H](C3)C4)c2ccccc2N(c2ccccc2)C1=O (single isomer, unassigned; (+)) | 20400
CCOC(=O)CCCOc1ccc(NC(=O)NC2C(=O)N(CC34C[C@H]5C[C@@H](C3)C[C@@H](C4)C5)c3ccccc3N(c3ccccc3)C2=O)cc1 (single isomer, unassigned; (+)) | > 10000
CC(C)C(C)CN1C(=O)C(NC(=O)Nc2ccccc2)C(=O)N(c2ccccc2)c2ccccc21 (racemic) | 123
CSc1cccc(NC(=O)NC2C(=O)N(CCC(C)(C)C)c3ccccc3N(c3ccccc3F)C2=O)c1 (racemic) | 11.7
CC(C)CCN1C(=O)C(NC(=O)Nc2ccccc2)C(=O)N(c2ccccc2F)c2ccccc21 (racemic) | 195
CN(C)c1cccc(NC(=O)NC2C(=O)N(CC34C[C@H]5C[C@@H](C3)C[C@@H](C4)C5)c3ccccc3N(c3ccccc3)C2=O)c1 (mixture of isomers) | 447
CN(C)c1cccc(NC(=O)NC2C(=O)N(c3ccccc3)c3ccccc3N(C3[C@H]4C[C@@H]5C[C@@H](C[C@H]3C5)C4)C2=O)c1 (stereo not given in full) | 141
O=C(Nc1ccccc1)NC1C(=O)N(CC2[C@H]3C[C@@H]4C[C@@H](C[C@H]2C4)C3)c2ccccc2N(c2ccccc2)C1=O (mixture of isomers) | 83.2
CCOC(=O)c1cccc(NC(=O)NC2C(=O)N(CC34C[C@H]5C[C@@H](C3)C[C@@H](C4)C5)c3ccccc3N(c3ccccc3)C2=O)c1 (mixture of isomers) | 813
O=C(Nc1ccccc1)NC1C(=O)N(c2ccccc2)c2ccccc2N(C2CC3CCC2C3)C1=O (racemic) | 251
O=Cc1cccc(NC(=O)NC2C(=O)N(CC34C[C@H]5C[C@@H](C3)C[C@@H](C4)C5)c3ccccc3N(c3ccccc3)C2=O)c1 (stereo not given in full) | 1120
CN(C)c1cccc(NC(=O)NC2C(=O)N(c3ccccc3)c3ccccc3N(C3CC4CCC3C4)C2=O)c1 (stereo not given) | 44.7
CC(C)(C)CCN1C(=O)C(NC(=O)Nc2cccc(C#N)c2)C(=O)N(c2ccccc2)c2ccccc21 (stereo not given) | 97.7
O=C(Nc1cccc([N+](=O)[O-])c1)NC1C(=O)N(CC23C[C@H]4C[C@@H](C2)C[C@@H](C3)C4)c2ccccc2N(c2ccccc2)C1=O (mixture of isomers) | 302
CN(C)c1cccc(NC(=O)NC2C(=O)N(CCC34C[C@H]5C[C@@H](C3)C[C@@H](C4)C5)c3ccccc3N(c3ccccc3)C2=O)c1 (stereo not given in full) | 295
CSc1cccc(NC(=O)NC2C(=O)N(CCC(C)(C)C)c3ccccc3N(c3ccccc3)C2=O)c1 (racemic) | 7.41
